Screening data: PubChem, several laboratories
A selection: hits, their analogues and other compounds. The true share with any hit is near 5.4%.
Cav3 T inh: blocks human Cav3.2 T-type calcium channel | 4% of 100,000 active | B-score at 10 µM | Cav3.2-expressing cells, Fluo-4 calcium fluorescence FDSS; active compounds read low | O95180;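 active = single-dose well whose peak fluorescence ratio is a statistical outlier from its plate by either plate-standardised score or position-corrected B-score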
hDAT+cocaine: modulates human dopamine transporter uptake under cocaine; 1.3% of 110,000 active; Q01959; LLC-PK1 hDAT cells, [14C]-dopamine uptake with cocaine IC80; actives deviate in either direction; B-score at 10 µM;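 active = Z score or B-score, a plate-position-corrected score, falls beyond the plate's 99.7% confidence bounds, in either direction; inactive = both scores lie inside the 99.7% bounds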
Target sequence (Q01959 whole entry, looked up): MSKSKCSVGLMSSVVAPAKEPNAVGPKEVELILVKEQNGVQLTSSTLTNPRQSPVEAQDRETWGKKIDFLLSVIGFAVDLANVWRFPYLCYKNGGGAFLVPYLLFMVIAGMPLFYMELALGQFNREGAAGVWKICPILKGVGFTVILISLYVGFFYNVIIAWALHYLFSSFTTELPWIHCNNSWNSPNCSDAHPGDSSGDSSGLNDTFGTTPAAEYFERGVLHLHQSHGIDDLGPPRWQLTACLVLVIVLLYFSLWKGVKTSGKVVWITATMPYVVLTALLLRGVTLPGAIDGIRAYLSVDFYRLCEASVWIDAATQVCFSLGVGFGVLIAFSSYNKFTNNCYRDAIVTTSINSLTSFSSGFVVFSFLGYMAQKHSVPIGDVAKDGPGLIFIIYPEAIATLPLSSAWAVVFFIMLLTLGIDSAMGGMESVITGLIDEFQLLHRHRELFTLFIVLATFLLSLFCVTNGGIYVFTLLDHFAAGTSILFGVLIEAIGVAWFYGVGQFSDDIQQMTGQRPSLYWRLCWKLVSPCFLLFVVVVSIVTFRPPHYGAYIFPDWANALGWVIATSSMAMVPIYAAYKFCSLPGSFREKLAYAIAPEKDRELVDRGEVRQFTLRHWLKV
EphB4 antag: EphB4-ephrin-B2 interaction antagonism; P54760; EphB4 LBD / TNYL-RAW-Alexa532 peptide, fluorescence polarization; inhibition, % at 7 µM; 0.15% of 97,000 active;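 active = inhibition above the screen-wide mean inhibition plus 3 SD, cut at about 15% in these data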
HIV Rev-RRE inh: inhibitors of HIV-1 Rev-RRE RNA interaction; Rev peptide-RRE RNA binding, FRET; inhibition, % at 8 µM; 0.79% of 97,000 active; AID 704;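 active = inhibition above the screen-wide mean plus 3 SD, cut at about 35% in these data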
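Test system: Cy5-tagged RRE RNA duplex with fluorescein-tagged Rev peptide | Read-out: % inhibition of FRET ratio versus controls | Probe or stimulus: Labelled Rev peptide | Incubation: 5 min RNA-compound premix plus 15 min binding step, 25 °C | Technique: FRET fluorescence readout | Benchmarks: DMSO low control, neomycin B high control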
Hits are given with their value; 0 = inactive; - = not tested or not shown; ! = not active in a repeat; [ ] = remark or other dose.

SMILES	Cav3 T inh	hDAT+cocaine	EphB4 antag	HIV Rev-RRE inh
Fc1ccc(/C=N/n2c(-c3cccs3)n[nH]c2=S)cc1	0	0	0	0
O=C(CS(=O)(=O)c1ccccc1)Nc1nc(-c2ccccc2)cs1	-4.92	0	0	0
CCC(C)N(C(=O)c1csnn1)C(C(=O)NCc1ccc(F)cc1)c1ccco1 (stereo unspecified)	0	0	0	0
Cc1cccc(-c2noc(-c3cc4ccccc4oc3=O)n2)c1	0	0	0	0
COC(=O)CCN(C1CCCCC1)S(=O)(=O)c1ccc(S(=O)(=O)NC2CCCCC2)cc1	-5.86	0	0	0
CCC(C)c1ccc(NC(=S)NCc2cccs2)cc1 (stereo unspecified)	-3.2	0	0	0
COc1cc(/C=C/C(=O)Nc2cc(C(F)(F)F)ccc2Cl)cc(OC)c1OC	-5.21	0	0	0
Cc1ccccc1N1CCN(C(=O)c2ccccc2NC(=O)C2CC=CCC2C(=O)O)CC1 (stereo unspecified)	0	2.08	0	0
Cc1cc(C)n(-c2nnc(C)n2/N=C/c2ccccc2OCc2ccccc2Cl)n1	-5.6	0	0	0
Cc1cc(C)c(NC(=O)C2CCCN2C(=O)NC2CCCCC2)c(C)c1 (stereo unspecified)	0	0	0	0
Cc1snc(S(=O)(=O)Cc2ccccc2Cl)c1C#N	0	0	0	0
Clc1ccc(/C=N/Nc2nc(Cl)nc3ccccc23)cc1	0	0	0	0
Fc1ccccc1NC(=S)NN(Cc1ccccc1)c1ccccc1	0	0	0	0
COc1cccc(-c2nc(CS(=O)CC(=O)NC3CCCC3)c(C)o2)c1 (stereo unspecified)	0	0	0	0
O=C(c1coc2ccccc2c1=O)N1CCN(c2cccc(C(F)(F)F)c2)CC1	-	-	0	0
O=C(/C=C/c1ccccc1)NC(NC(=S)Nc1ccc(Cl)cc1)C(Cl)(Cl)Cl (stereo unspecified)	-7.4	-2.8	0	0
O=C(CSc1nc2ccccc2o1)Nc1ccccc1N1CCCCCC1	-6.6	0	0	0
O=C(NCc1nc2ccccc2[nH]1)C1=C[C@@H](c2ccccc2)C[C@@H](OCCCCO)O1	0	3.2	-	-
COc1ccc(CCNC(=O)C(=O)N2CCCCC2)cc1OC	0	0	0	0
N#CCSc1ncnc2c1cnn2CCO	0	0	0	0
COc1ccc(NC(=O)CSc2ccc3c4c(cccc24)C(=O)c2ccccc2-3)cc1	0	0	0	125[fluorescence artefact?]
Cc1cc(C)nc(N(C#N)Cc2cccc3ccccc23)n1	-5.2	0	0	0
COc1cc(-c2nnc(SCc3cc(=O)oc4cc(O)c(O)cc34)o2)cc(OC)c1OC	0	0	0	0
CC1CC(C)CN(C(=O)c2ccc3c(c2)N(Cc2ccccc2)CCS3)C1 (stereo unspecified)	-7.7	0	0	0
O=C(Nc1ccccc1Cl)N1CCN(c2ccc3nnc(-c4ccccc4)n3n2)CC1	0	0	0	0
SMILES	Cav3 T inh	hDAT+cocaine	EphB4 antag	HIV Rev-RRE inh
CC1(CCc2ccc(O)cc2)NC(=O)NC1=O (stereo unspecified)	0	0	0	0
CCC(C(=O)Nc1cccc(C(F)(F)F)c1)c1ccccc1 (stereo unspecified)	-6.8	0	0	0
C#CCNC(=O)C1=C[C@@H](c2ccc(C(F)(F)F)cc2)C[C@@H](OCCCCO)O1	0	0	-	-
CCc1c(C(=O)NNC(=S)NCCc2ccccc2)csc1C	0	0	0	0
O=C(CSCc1ccc(Cl)cc1)Nc1ccc2c(c1)OCO2	-5.6	0	0	0
COc1ccccc1C(=O)Nc1cc(-c2nn3c(C)nnc3s2)ccc1C	-	-	0	0
O=C1c2ccccc2NC(c2ccco2)N1O (stereo unspecified)	0	0	0	0
Cc1nnc(SC(C)C(=O)Nc2ccc(Cl)cn2)n1Cc1ccccc1 (stereo unspecified)	0	0	-	-
C#CCONC(=O)c1cc(OCC(F)(F)F)ccc1OCC(F)(F)F	0	0	0	0
CCOC(=O)c1cc2nc(-c3ccco3)cc(C(F)(F)F)n2n1	0	0	0	0
CCOC(=O)Cc1nn2c(=O)cc(C)nc2s1	-5	0	0	0
O=C(CSc1nc2ccccc2o1)Nc1ccc(N2CCOCC2)c(Cl)c1	-3.8	0	0	0
Cc1ccc(NC(=O)CN(c2ccccc2F)S(C)(=O)=O)cc1	0	0	0	0
COc1ccc(CNc2nc(NCc3ccc(OC)cc3)n(C(=O)c3ccccc3[N+](=O)[O-])n2)cc1	0	0	0	0
Cc1ccc2c(CC(=O)OC(C)C(=O)NCc3ccc4c(c3)OCO4)coc2c1 (stereo unspecified)	-5.1	0	0	0
COCc1cc(C)nc(N2CCN(c3ccccc3)CC2)c1C#N	-4.5	0	-	-
Cc1ccc(-c2c(C#N)c(N)nc3c2CCCC3)s1	0	0	0	0
O=C(COc1ccc(Cl)cc1Cl)N1CCCN(C(=O)COc2ccc(Cl)cc2Cl)CC1	-4.58	0	0	0
O=C1[C@H](CC[C@H](O)c2ccc(F)cc2)[C@@H](c2ccc(O)cc2)N1c1ccc(F)cc1	-4.13	0	-	-
Cc1ccc(-c2noc(CCC(=O)NCc3ccc4c(c3)OCO4)n2)cc1	0	1.2	0	0
Cc1ccccc1CSCC(=O)NC(=O)NCc1ccco1	0	0	-	-
COc1cccc(NC(=O)CSc2nnc(-c3cccc(OC(C)C)c3)n2N)c1	0	0	0	0
CCCCN(Cc1ccccc1)S(=O)(=O)c1cc(Br)cc2c1N(C(C)=O)C(C)C2 (stereo unspecified)	-3.3	0	0	0
COc1ccc2[nH]cc(CCN=C3SCC(=O)N3C)c2c1	0	0	0	0
CC1=N/C(=C\c2ccc([N+](=O)[O-])cc2)C(=O)N1c1ccc(Br)c(C)c1	0	0	0	0
SMILES	Cav3 T inh	hDAT+cocaine	EphB4 antag	HIV Rev-RRE inh
COc1ccc(Br)cc1S(=O)(=O)n1ccnc1C	0	2.7	0	0
CCOc1ccc(N(C(C)C(=O)N/N=C(\C)c2cccc(NC(=O)c3ccccc3)c2)S(C)(=O)=O)cc1 (stereo unspecified)	-10.3	0	0	0
Cc1c(C(=O)N2CCC(C)CC2)sc2ncnc(N3CCN(c4ccccc4)CC3)c12	-	-	0	0
COc1ccc2nc3sc(C(=O)NCc4cccs4)c(N)c3cc2c1	0	0	0	39.7
Cc1ccccc1N1CCN(c2ncnc3c2cnn3Cc2ccc(Cl)cc2)CC1	-4.6	0	0	0
Cc1c(C)c2ccc(OCC(=O)N(C)C)c(C)c2oc1=O	0	0	0	0
COc1ccc(Nc2nc(Nc3ccc(OC)cc3)nc(SC3=NCCS3)n2)cc1	-5.9	0	0	0
CCCCC1(Cc2ccc([N+](=O)[O-])cc2)C(=O)N(c2ccccc2)N(c2ccccc2)C1=O	-4.8	0	0	0
O=C1C(c2ccc(F)cc2)N(Cc2ccc3c(c2)OCO3)C(=O)CN1C1CCCCCC1 (stereo unspecified)	0	0	0	0
Cc1ccc(Cn2nnc3c(=O)[nH]c(C4CCN(S(=O)(=O)c5ccccc5)CC4)nc32)cc1	0	2.88	0	0
COc1cc([N+](=O)[O-])cc(CN2CCCCC2)c1O	0	-1.22	0	0
CC(C)C(O)P(=O)(OCc1ccccc1)c1ccc(N(C)C)cc1 (stereo unspecified)	0	0	0	0
CCCCOc1ccc(-c2c(C#N)c(N)nc(SCC(N)=O)c2C#N)cc1	-	-2.3	0	0
